Data published in article PMC3618282 (International journal of pharmaceutics, 2012).
Each block holds one compound with its values, some of them ahead of it. Square brackets hold non-standard residues; d marks the D form. Peptide text beside a SMILES is read from it. Sar = CNCC(=O)O

How the values were obtained:
[1] = Transporter-mediated transepithelial Gly-Sar transport; type: in vitro ADME, canine; settings: dog, MDCKII-BCRP
Method in brief: (§1)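 Monolayers under passage 6 were grown on Transwell inserts (2 × 10^5 cells/cm2) and washed with DPBS pH 7.4. Apical 0.5 mL was at pH 4.0–7.4; basolateral 1.5 mL was held at pH 7.4. [3H]Gly-Sar was run AP→BL and BL→AP. Receiver samples were taken over 60 min and replaced with fresh DPBS. Transporter-mediated Papp is [3H]Gly-Sar minus [14C]mannitol passive transport; n = 4.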

[2] = as above; type: in vitro ADME, canine; settings: dog; for Papp A→B at 60 min, 0.5 μCi/mL: MDCK-MDR1, AP–BL permeability; for Papp B→A at 60 min, 0.5 μCi/mL: MDCK-MDR1, BL–AP permeability
Method in brief: as §1

[3] = as above; type: in vitro ADME, canine; settings: dog, MDCK, MDCKII-wt
Method in brief: as §1

[4] = system: basolateral peptide transporters; experiment: Basolateral [3H]Gly-Sar uptake; type: in vitro ADME, canine; settings: dog, MDCKII-BCRP cells on Transwell inserts (basolateral uptake), pH 7.4
Method in brief: (§2)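 Cells under passage 6 were seeded at 2 × 10^5 cells/cm2 on Transwell inserts (0.4 μm pore) and dosed from the basolateral side. [3H]Gly-Sar was given with unlabeled Gly-Sar (0–250 μM) at 4 °C and 37 °C. Specific uptake is 37 °C minus 4 °C, normalised to protein and fitted to Michaelis–Menten for Km and Vmax; n = 3.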

[5] = system: basolateral peptide transporters in MDCKII-BCRP cells; experiment: Basolateral [3H]Gly-Sar uptake; type: in vitro ADME, canine; settings: basolateral uptake, MDCKII-BCRP
Method in brief: as §2

[6] = system: basolateral peptide transporters in MDCKII-wt cells; experiment: Basolateral [3H]Gly-Sar uptake; type: in vitro ADME, canine
Method in brief: as §2

[7] = system: apical peptide transporters; experiment: Apical [3H]Gly-Sar uptake; type: in vitro ADME, canine; settings: dog, MDCKII-MDR1 cells (apical uptake), pH 7.4
Method in brief: (§3)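 Cells under passage 6 were seeded at 7 × 10^4 cells/cm2 in 12-well plates and washed with DPBS pH 7.4. Apical [3H]Gly-Sar (0.5 μCi/mL in DPBS) with unlabeled Gly-Sar (5–250 μM) was incubated 15 min at 37 °C and 4 °C. Stop was ice-cold 200 mM KCl/2 mM HEPES. Lysis in 0.3 N NaOH/0.1% Triton X-100, scintillation counting, normalised to protein. Specific uptake is 37 °C minus 4 °C. Michaelis–Menten fit gave Km and Vmax; efficiency is Vmax/Km; n = 3.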

[8] = system: apical peptide transporters in MDCKII-MDR1 cells; experiment: Apical [3H]Gly-Sar uptake; type: in vitro ADME, canine
Method in brief: as §3

[9] = system: apical peptide transporters; experiment: Apical [3H]Gly-Sar uptake; type: in vitro ADME, canine; settings: dog, MDCKII-BCRP cells (apical uptake), pH 7.4
Method in brief: as §3

[10] = system: apical peptide transporters in MDCKII-BCRP cells; experiment: Apical [3H]Gly-Sar uptake; type: in vitro ADME, canine
Method in brief: as §3

[11] = system: apical peptide transporters in MDCKII-wt cells; experiment: Apical [3H]Gly-Sar uptake; type: in vitro ADME, canine
Method in brief: as §3

[12] = Transporter-mediated transepithelial Gly-Sar transport; type: in vitro ADME, canine; settings: dog
Method in brief: as §1

[13] = system: basolateral peptide transporters; experiment: Basolateral [3H]Gly-Sar uptake; type: in vitro ADME, canine; settings: dog, MDCKII-MRP2 cells on Transwell inserts (basolateral uptake), pH 7.4
Method in brief: as §2

[14] = system: basolateral peptide transporters in MDCKII-MRP2 cells; experiment: Basolateral [3H]Gly-Sar uptake; type: in vitro ADME, canine; settings: basolateral uptake, MDCKII-MRP2
Method in brief: as §2

[15] = system: apical peptide transporters; experiment: Apical [3H]Gly-Sar uptake; type: in vitro ADME, canine; settings: dog, MDCKII-MRP2 cells (apical uptake), pH 7.4
Method in brief: as §3

[16] = system: apical peptide transporters in MDCKII-MRP2 cells; experiment: Apical [3H]Gly-Sar uptake; type: in vitro ADME, canine
Method in brief: as §3

[17] = system: basolateral peptide transporters; experiment: Basolateral [3H]Gly-Sar uptake; type: in vitro ADME, canine; settings: dog, MDCKII-MDR1 cells on Transwell inserts (basolateral uptake), pH 7.4
Method in brief: as §2

[18] = system: basolateral peptide transporters in MDCKII-MDR1 cells; experiment: Basolateral [3H]Gly-Sar uptake; type: in vitro ADME, canine; settings: basolateral uptake, MDCKII-MDR1
Method in brief: as §2

[19] = system: apical peptide transporters (PepT1 and PepT2) in MDCKII cell lines; experiment: Inhibition of apical [3H]Gly-Sar uptake by peptide transporter inhibitors; type: cell-based, canine; settings: inhibitor 100 μM, pH 7.4, 37 °C, 15 min, all four MDCKII cell lines
[20] = AP–BL [14C]Mannitol permeability; type: in vitro ADME, canine; settings: dog, MDCK, pH 7.4
[21] = AP–BL [14C]Mannitol permeability; type: in vitro ADME, canine; settings: dog, MDCK-MDR1, pH 7.4
[22] = AP–BL permeability, AP chamber pH 4.0, BL pH 7.4
[23] = AP–BL permeability, AP chamber pH 5.0, BL pH 7.4
[24] = AP–BL permeability, AP chamber pH 6.0, BL pH 7.4
[25] = BL–AP permeability, AP chamber pH 4.0, BL pH 7.4
[26] = BL–AP permeability, AP chamber pH 5.0, BL pH 7.4
[27] = BL–AP permeability, AP chamber pH 6.0, BL pH 7.4
[28] = pH 7.4, AP–BL permeability, AP chamber pH 7.4, BL pH 7.4
[29] = pH 7.4, BL–AP permeability, AP chamber pH 7.4, BL pH 7.4
[30] = MDCKII-MDR1, AP chamber pH 4.0, BL pH 7.4
[31] = MDCKII-MDR1, AP chamber pH 5.0, BL pH 7.4
[32] = MDCKII-MDR1, AP chamber pH 6.0, BL pH 7.4

Papp A→B at 60 min, 0.5 μCi/mL [1, 22]: 71 ± 3 nm/s
Papp A→B at 60 min, 0.5 μCi/mL [1, 23]: 76 ± 12 nm/s
Papp A→B at 60 min, 0.5 μCi/mL [1, 24]: 107 ± 7 nm/s
Papp B→A at 60 min, 0.5 μCi/mL [1, 25]: 109 ± 7 nm/s
Papp B→A at 60 min, 0.5 μCi/mL [1, 26]: 65 ± 7 nm/s
Papp B→A at 60 min, 0.5 μCi/mL [1, 27]: 72 ± 9 nm/s
Papp A→B at 60 min, 0.5 μCi/mL [1, 28]: 186 ± 19 nm/s
Papp B→A at 60 min, 0.5 μCi/mL [1, 29]: 156 ± 1 nm/s
Papp A→B at 60 min, 0.5 μCi/mL [2, 30]: 60 ± 4 nm/s
Papp A→B at 60 min, 0.5 μCi/mL [2, 31]: 64 ± 5 nm/s
Papp A→B at 60 min, 0.5 μCi/mL [2, 32]: 80 ± 4 nm/s
Papp B→A at 60 min, 0.5 μCi/mL [2, 30]: 101 ± 13 nm/s
Papp B→A at 60 min, 0.5 μCi/mL [2, 31]: 76 ± 8 nm/s
Papp B→A at 60 min, 0.5 μCi/mL [2, 32]: 82 ± 5 nm/s
Papp A→B at 60 min, 0.5 μCi/mL [3, 22]: 131 ± 14 nm/s
Papp A→B at 60 min, 0.5 μCi/mL [3, 23]: 149 ± 28 nm/s
Papp A→B at 60 min, 0.5 μCi/mL [3, 24]: 222 ± 19 nm/s
Papp B→A at 60 min, 0.5 μCi/mL [3, 25]: 94 ± 4 nm/s
Papp B→A at 60 min, 0.5 μCi/mL [3, 26]: 66 ± 6 nm/s
Papp B→A at 60 min, 0.5 μCi/mL [3, 27]: 60 ± 10 nm/s
Papp A→B at 60 min, 0.5 μCi/mL [3, 28]: 367 ± 2 nm/s
Papp B→A at 60 min, 0.5 μCi/mL [3, 29]: 80 ± 9 nm/s
Km at 15 min [4]: 46.1 ± 2.26 µM
Km at 15 min [7]: 29.1 ± 3.29 µM
Km at 15 min [9]: 60.7 ± 8.56 µM
extracellular pH of maximal apical uptake ([11]; pH 4.0–7.4 tested, all MDCKII cell lines): 6.0
uptake in MDCKII-wt cells in comparison with transfected cells ([11]; total apical uptake at 37 °C, pH 7.4): 3–5 fold
Papp A→B at 60 min, 0.5 μCi/mL ([12]; AP–BL permeability, MDCKII-MRP2, AP chamber pH 4.0, BL pH 7.4): 86 ± 11 nm/s
Papp A→B at 60 min, 0.5 μCi/mL ([12]; AP–BL permeability, MDCKII-MRP2, AP chamber pH 5.0, BL pH 7.4): 99 ± 8 nm/s
Papp A→B at 60 min, 0.5 μCi/mL ([12]; AP–BL permeability, MDCKII-MRP2, AP chamber pH 6.0, BL pH 7.4): 106 ± 1 nm/s
Papp B→A at 60 min, 0.5 μCi/mL ([12]; BL–AP permeability, MDCKII-MRP2, AP chamber pH 4.0, BL pH 7.4): 85 ± 6 nm/s
Papp B→A at 60 min, 0.5 μCi/mL ([12]; BL–AP permeability, MDCKII-MRP2, AP chamber pH 5.0, BL pH 7.4): 63 ± 4 nm/s
Papp B→A at 60 min, 0.5 μCi/mL ([12]; BL–AP permeability, MDCKII-MRP2, AP chamber pH 6.0, BL pH 7.4): 75 ± 5 nm/s
Papp A→B at 60 min, 0.5 μCi/mL ([12]; pH 7.4, AP–BL permeability, MDCKII-MRP2, AP chamber pH 7.4, BL pH 7.4): 177 ± 14 nm/s
Papp B→A at 60 min, 0.5 μCi/mL ([12]; pH 7.4, BL–AP permeability, MDCKII-MRP2, AP chamber pH 7.4, BL pH 7.4): 157 ± 6 nm/s
Km at 15 min [13]: 64.6 ± 4.09 µM
Km at 15 min [15]: 84.8 ± 18.6 µM
Km at 15 min [17]: 50.9 ± 7.86 µM
SMILES: CN(CC(=O)O)C(=O)CN [Gly-Sar, Glycylsarcosine] (H-Gly-[Sar]-OH)
Vmax [5]: 13.07 ± 2.61 fmol/mg protein/min
Km [6]: 13.7 ± 2.22 µM
Vmax [6]: 4.45 ± 0.04 fmol/mg protein/min
transport efficiency relative to that in wild-type cells ([8]; apical peptide transporters, MDCKII-MDR1 vs wild-type): around 25%
Vmax ([8]; apical uptake, MDCKII-MDR1, low passage): 1.30 ± 0.36 fmol/mg protein/min
Vmax relative to that in wild-type cells ([8]; apical uptake, hMDR1-transfected vs wild-type): about 12%
transport efficiency relative to that in wild-type cells ([10]; apical peptide transporters, MDCKII-BCRP vs wild-type): ~41%
Vmax ([10]; apical uptake, MDCKII-BCRP, low passage): 4.50 ± 0.83 fmol/mg protein/min
Vmax relative to that in wild-type cells ([10]; apical uptake, hBCRP-transfected vs wild-type): ~42%
Km ([11]; apical uptake, MDCKII-wt): 59.7 ± 1.1 µM
Vmax ([11]; apical uptake, MDCKII-wt): 10.76 ± 1.68 fmol/mg protein/min
Vmax [14]: 8.03 ± 1.78 fmol/mg protein/min
transport efficiency relative to that in wild-type cells ([16]; apical peptide transporters, MDCKII-MRP2 vs wild-type): ~30%
Vmax ([16]; apical uptake, MDCKII-MRP2, low passage): 4.62 ± 0.76 fmol/mg protein/min
Vmax relative to that in wild-type cells ([16]; apical uptake, hMRP2-transfected vs wild-type): ~43%
Vmax [18]: 8.52 ± 0.81 fmol/mg protein/min

SMILES: CCC(=O)O[C@@H](O[P@](=O)(CCCCc1ccccc1)CC(=O)N1C[C@H](C2CCCCC2)C[C@H]1C(=O)O)C(C)C [fosinopril, Fosinopril]
effect on apical [3H]Gly-Sar uptake compared to control [19]: significantly reduced apical Gly-Sar uptake

Papp A→B at 60 min, 0.125 µCi/mL [20]: 421 ± 5 nm/s
Papp A→B at 60 min, 0.125 µCi/mL [21]: 184 ± 9 nm/s
SMILES: OC[C@@H](O)[C@@H](O)[C@H](O)[C@H](O)CO [[^14C]Mannitol, Mannitol]
